Measured values from ChEMBL document CHEMBL1142184, “Treatment and outcomes of infections by methicillin-resistant Staphylococcus aureus at an ambulatory clinic” (2007).

Legend:
Staphylococcus aureus [1] = assay: Antibacterial activity against methicillin-susceptible Staphylococcus aureus isolates from skin or soft tissue infection outpatients; format: functional
Summary of the method: (§1)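 Isolates came from S. aureus-positive wound cultures. Clinicians took these at their discretion when resistant infection was suspected, in clinic patients with signs or symptoms of skin or soft tissue infection. Only cases with recorded antibiotic sensitivities were included. Nasal carriage cultures and outside-hospital cases lacking culture data were excluded. Yearly susceptibility trends used the Mantel score test, two-sided.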

Staphylococcus aureus [2] = assay: Antibacterial activity against methicillin-resistant Staphylococcus aureus isolates from skin or soft tissue infection outpatients; format: functional; summary of the method: as §1

SMILES: CCC[C@@H]1C[C@@H](C(=O)NC(C(C)Cl)[C@H]2O[C@H](SC)[C@H](O)[C@@H](O)[C@H]2O)N(C)C1 (single isomer, unassigned) [CLINDAMYCIN]
- Activity (Staphylococcus aureus [1]): 7%
- Activity (Staphylococcus aureus [2]): 48.2%

SMILES: Cc1nnc(SCC2=C(C(=O)O)N3C(=O)[C@@H](NC(=O)Cn4cnnn4)[C@H]3SC2)s1 [CEFAZOLIN]
- Activity (Staphylococcus aureus [1]): 0%
- Activity (Staphylococcus aureus [2]): 100%

SMILES: O=C(N[C@H](CO)[C@H](O)c1ccc([N+](=O)[O-])cc1)C(Cl)Cl [CHLORAMPHENICOL]
- Activity (Staphylococcus aureus [1]): 0%

SMILES: O=C(O)c1cn(C2CC2)c2cc(N3CCNCC3)c(F)cc2c1=O [CIPROFLOXACIN]
- Activity (Staphylococcus aureus [1]): 8.8%
- Activity (Staphylococcus aureus [2]): 78.5%

SMILES: CC[C@H]1OC(=O)[C@H](C)[C@@H](O[C@H]2C[C@@](C)(OC)[C@@H](O)[C@H](C)O2)[C@H](C)[C@@H](O[C@@H]2O[C@H](C)C[C@H](N(C)C)[C@H]2O)[C@](C)(O)C[C@@H](C)C(=O)[C@H](C)[C@@H](O)[C@]1(C)O [ERYTHROMYCIN]
- Activity (Staphylococcus aureus [1]): 57.9%
- Activity (Staphylococcus aureus [2]): 93.8%

SMILES: C[C@H]1COc2c(N3CCN(C)CC3)c(F)cc3c(=O)c(C(=O)O)cn1c23.C[C@H]1COc2c(N3CCN(C)CC3)c(F)cc3c(=O)c(C(=O)O)cn1c23.O [LEVOFLOXACIN]
- Activity (Staphylococcus aureus [1]): 0%
- Activity (Staphylococcus aureus [2]): 33.3%

SMILES: CO[C@H]1/C=C/O[C@@]2(C)Oc3c(C)c(O)c4c(O)c(c(/C=N/N5CCN(C)CC5)c(O)c4c3C2=O)NC(=O)/C(C)=C\C=C\[C@H](C)[C@H](O)[C@@H](C)[C@@H](O)[C@@H](C)[C@H](OC(C)=O)[C@@H]1C [RIFAMPIN]
- Activity (Staphylococcus aureus [1]): 0%

SMILES: CN(C)[C@@H]1C(O)=C(C(N)=O)C(=O)[C@@]2(O)C(O)=C3C(=O)c4c(O)cccc4[C@@](C)(O)[C@H]3C[C@@H]12 [TETRACYCLINE]
- Activity (Staphylococcus aureus [1]): 0%
- Activity (Staphylococcus aureus [2]): 53.8%

SMILES: CN[C@H](CC(C)C)C(=O)N[C@H]1C(=O)N[C@@H](CC(N)=O)C(=O)N[C@H]2C(=O)N[C@H]3C(=O)N[C@H](C(=O)N[C@H](C(=O)O)c4cc(O)cc(O)c4-c4cc3ccc4O)[C@H](O)c3ccc(c(Cl)c3)Oc3cc2cc(c3O[C@@H]2O[C@H](CO)[C@@H](O)[C@H](O)[C@H]2O[C@H]2C[C@](C)(N)[C@H](O)[C@H](C)O2)Oc2ccc(cc2Cl)[C@H]1O [VANCOMYCIN]
- Activity (Staphylococcus aureus [1]): 0%
- Activity (Staphylococcus aureus [2]): 0%
